Sampled rows, rich in hits. Any-hit rate of the full collection: about 4.3%.
SR-BI uptake up = activators of SR-BI mediated DiI-HDL uptake, primary screen, ldlA[mSR-BI] CHO cells, DiI fluorescence; 3 h; 100 = double the neutral-control signal; activation, % at 12.5 µM; 0.096% of 320,000 active;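 active means mean replicate activation of at least 60% and every replicate at or above 60%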;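 further: 0% = median plate neutral-control signal and 100% = twice that signal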
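Assay system: CHO ldlA[mSR-BI] cells, LDL receptor-null, SR-BI overexpressing; medium: Ham's F12 with 0.5% BSA, HEPES 25 mM, pH 7.4; also added: DiI-HDL 10 µg/mL; timing: 3 h uptake period with compound, 37 °C; signal: DiI fluorescence, bottom read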
AHR act = AHR activators, primary screen, cell-based, luminescence, luciferase reporter, human; Aryl hydrocarbon receptor (Homo sapiens), P35869; AHR-responsive luciferase reporter cells; activation, % at 5 µM; 2.5% of 320,000 active; in the data active means activation above about 47%;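 further: 0% = vehicle wells and 100% = reference agonist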
Hep lipid drop = inhibitors of hepatocyte lipid droplet formation, primary screen, imaging, high-throughput imaging, BODIPY stain; AML12 mouse hepatocytes, oleate lipid droplets; inhibition, % at 6.5 µM; 0.4% of 240,000 active;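 active means lipid droplet intensity inhibited by at least 50%, with more than 500 cells counted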
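System: AML12 hepatocytes (mouse). Probe or stimulus: oleic acid at 100 µM to induce lipid droplet formation. Times: overnight treatment with compound plus oleate. Detection: Image-based BODIPY and DAPI two-channel analysis. Evaluation: percent inhibition of filter-corrected integrated lipid droplet intensity per well.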
SMARCA2 act = SMARCA2 (BRM) function activators, primary screen, cell-based, luminescence, high throughput; MG213 cells, MMTV-luciferase reporter, dexamethasone, overnight; activation, % at 9.1 µM; 1% of 370,000 active; in the data active means activation above about 7.8%;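 further: 0% = vehicle wells and 100% = reference activator wells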
SR-BI DiI inh = inhibitors of SR-BI mediated HDL lipid uptake, primary screen, ldlA[mSR-BI] cells, fluorescence, single point | inhibition, % at 12.5 µM | Scavenger receptor class B member 1 (Mus musculus), Q61009 | 0.96% of 320,000 active | ldlA[mSR-BI] CHO cells, DiI-HDL uptake fluorescence, 3 h;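 active means mean replicate inhibition of at least 70% and a set share of replicates each scoring 70 or more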;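 further: 0% = median of neutral control wells and 100% = median of positive control wells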
Target sequence (Q61009 whole entry, looked up): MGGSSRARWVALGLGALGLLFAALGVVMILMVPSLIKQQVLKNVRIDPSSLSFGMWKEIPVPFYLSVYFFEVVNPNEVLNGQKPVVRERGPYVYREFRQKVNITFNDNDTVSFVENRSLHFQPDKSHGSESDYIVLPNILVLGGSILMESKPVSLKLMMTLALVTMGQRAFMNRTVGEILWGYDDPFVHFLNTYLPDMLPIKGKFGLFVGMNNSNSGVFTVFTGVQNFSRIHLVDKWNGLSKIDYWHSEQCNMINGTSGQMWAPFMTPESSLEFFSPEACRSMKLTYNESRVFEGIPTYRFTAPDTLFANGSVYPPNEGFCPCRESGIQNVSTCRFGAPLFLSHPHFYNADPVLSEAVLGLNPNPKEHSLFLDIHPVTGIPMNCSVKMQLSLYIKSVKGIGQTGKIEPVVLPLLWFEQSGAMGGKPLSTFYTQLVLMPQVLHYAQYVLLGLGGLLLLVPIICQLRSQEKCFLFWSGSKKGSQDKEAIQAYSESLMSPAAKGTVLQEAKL
Yeast superoxide = reduction of superoxide in aged yeast, primary screen, HTS; S. cerevisiae aged cells, superoxide DHE fluorescence; stronger effect = lower value; 0.18% of 330,000 active; superoxide response (% of plate mean), % at 10 µM;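 active means superoxide response under a set limit, about three screen SD below normal, cut at about 65% in these data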;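 further: yeast aged for seven days with compound at 30 °C before DHE staining; 100% = average MFI of all compound-treated wells on the plate with controls excluded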
SMARCA2 act conf = SMARCA2 (BRM) function activators, confirmation, cell-based, luminescence, triplicate; shares compounds with SMARCA2 act; MG213 cells, MMTV-luciferase with dexamethasone, overnight; MG213 cells expressing E1A, Rb sequestered; DMSO wells 0%, reference activator 100%; activation, % at 9.1 µM; 30% of 3,500 active; AID 652260, 2013;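 active means activation above its plate's cutoff, the mean activation of tested wells plus 3 SD, cut at about 7.9% in these data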
VP16 Luc act = GAL4-VP16 luciferase reporter activation, counter-screen for SMARCA2 (BRM) activator project, cell-based, pG5luc, luminescence, high throughput; activation, % at 9.1 µM; HEK293 GAL4-VP16 pG5luc reporter; scaled: DMSO wells 0%, SAHA wells 100%; shares compounds with SMARCA2 act; 41% of 3,500 active;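 active means activation above the solvent-only control well mean plus 3 SD, averaged across control plates, cut at about 5.2% in these data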
* marks the source's active call; other numbers are inactive results; / = not tested or not shown.

SMILES	SR-BI uptake up	AHR act	Hep lipid drop	SMARCA2 act	SR-BI DiI inh	Yeast superoxide	SMARCA2 act conf	VP16 Luc act
COc1cccc(/C=N/Nc2nnc(C)n2N)c1OCc1ccccc1Cl	3	57*	-9	16*	-3	81	0	1
COC(=O)[C@]12C[C@H](CC(=O)NCc3cccc4ccccc34)C(=O)N(CCC3=CCCCC3)C1=C[C@H](C1CCCC1)O[C@@H]2C	/	/	/	-2	/	/	/	/
CCc1ccc2[nH]c(=O)c(CN(Cc3nnnn3C3CCCC3)C3CCCCC3)cc2c1	24	6	/	8.3*	-24	88	-1	5.8*
O=C(CSC1=NCCS1)N1CCc2ccccc21	7	0	-17	8.1*	-7	100	12*	8.4*
O=C1CCCCCCCN1Cc1ccccc1	2	0	/	-2	-2	78	/	/
O=C(CCl)Oc1ccc2occ(C(=O)c3cccs3)c2c1	0	-1	11	8.6*	0	92	4	6.5*
CCCCCCNC(=O)c1c(O)c2cccc3c2n(c1=O)CCC3	/	19	-9	2	-5	102	/	/
O=C(O)c1ccc(N/N=C/C=C/c2ccccc2)cc1	-5	7	-1	8.0*	5	96	4	17*
Cc1ccc(NC(=O)Nc2ccc3c(c2)OCO3)nc1	-1	12	6	6	1	95	/	/
NC(=S)NN=Cc1nccc2c(N)cccc12	/	/	/	8.3*	/	/	-1	-1
CN1OC[C@@H]2CN(C(=S)NCCc3ccccc3)[C@H](c3ccc(-n4ccnc4)cc3)C[C@@H]21	/	/	/	8.4*	/	/	1	1
CC1=N/C(=C\c2ccc([N+](=O)[O-])cc2)C(=O)N1c1ccc(C)c(Cl)c1	/	/	/	-4	/	/	/	/
O=C1C(=Cc2ccco2)CCCC1=Cc1ccco1	-20	/	/	8.1*	20	/	16*	7.2*
COc1ccc(OC)c(CNC(=O)CCc2cn(C)c3ccccc23)c1	-4	13	-80	-3	4	85	/	/
COc1ccc(C2N=C(c3ccccc3)NO2)cc1OC (stereo unspecified)	/	44	14	8.6*	/	102	14*	9.6*
Cc1ccc(-n2nc3c(c2NC(=O)c2cccs2)CS(=O)(=O)C3)cc1	-4	2	-6	14*	4	88	1	0
C[C@@H]1Cc2cc(O)cc(O)c2C(=O)O1	/	/	/	-2	/	/	/	/
COC(=O)c1sc(-c2ccccc2)cc1NC(=O)C1CC1	-20	15	5	8.9*	20	80	-4	2
CC1CCN(c2nc3ccc(C(=O)NCCCN4CCCCC4C)cc3s2)CC1 (stereo unspecified)	30	-10	0	8.1*	-30	116	15*	15*
COc1ccc(-c2cnc3c(NC=O)cc(-c4ccccc4)cn23)cc1OC	/	/	/	14*	/	/	10*	6.1*
Oc1cccc(/C=N/N=C/c2cccc(O)c2O)c1O	9	0	6	12*	-9	107	13*	7.4*
Cc1cnc(NC(=O)CN2CCN(c3ccccn3)CC2)s1	9	23	/	12*	-9	114	22*	1
O=C(Nc1ccc2c(c1)OCCO2)C(=S)NCc1ccccc1	12	5	-6	9.7*	-12	99	5	4
COc1ccc2c(c1)[C@]1(C(=O)N2C)C2=C(CCCC2=O)Oc2cc(C)oc(=O)c21	/	/	/	0	/	/	/	/
CCCCNc1ccc2c(c1)OC[C@H](Cc1ccccc1)NS2(=O)=O	/	/	/	-3	/	/	/	/
SMILES	SR-BI uptake up	AHR act	Hep lipid drop	SMARCA2 act	SR-BI DiI inh	Yeast superoxide	SMARCA2 act conf	VP16 Luc act
COC(=O)CNC(=O)COC(=O)c1ccc(Cl)nc1	29	3	-4	8.8*	-29	74	0	1
O=C(N[C@H](C(=O)N1CCC[C@H]1C(=O)NC1CCCC1)C1CCCCC1)c1ccco1	/	/	/	-1	/	/	/	/
Cc1ccc(C2CC(=O)C=C(Nc3ccc(Cl)cc3)C2)cc1 (stereo unspecified)	-38	7	-17	9.9*	38	99	-6	2
COc1ccccc1NC(=O)c1ccccc1-c1nc(-c2ccccc2OC)no1	-5	17	-3	3	5	107	/	/
CCN(CC)C(=O)CCc1nnc(Cc2cccc(C(F)(F)F)c2)o1	5	6	-4	16*	-5	92	3	9.2*
Cc1c(C)c2ccc(OCC(=O)Nc3ccccn3)cc2oc1=O	8	-1	-6	12*	-8	121	6	5.6*
O=C(N/N=C/c1ccc(Br)s1)c1ccccn1	0	4	0	11*	0	126	14*	9.0*
CC1=CC2C3C(=O)N(c4ccccc4)C(=O)C3C1C(=O)C2(O)C(C)C (stereo unspecified)	/	/	/	-3	/	/	/	/
Cc1c(C(=O)OCC(=O)c2ccc3c(c2)OCCO3)oc2ccccc12	-6	-1	/	8.0*	6	92	4	2
O=C(c1cccc(NC2=NC3CS(=O)(=O)CC3S2)c1)N1CCN(c2ccc(F)cc2)CC1 (stereo unspecified)	31	-2	4	8.2*	-31	106	5	0
Cc1oc(=O)c(NC(=O)c2cccc(Cl)c2)cc1C(=O)c1ccccc1	-31	2	/	8.6*	31	106	2	10*
Cc1c(C(=O)OCC(=O)N2CCC(C)CC2)oc2ccccc12	-26	1	/	9.2*	26	110	-1	4
COc1ccc(CN2CN3Cc4cc(F)ccc4C3CS2(=O)=O)cc1 (stereo unspecified)	/	/	/	-3	/	/	/	/
Cc1ccc(S(=O)(=O)N/N=c2\sc3ccccc3n2C)cc1	25	23	3	1	-25	107	/	/
COc1ccc(C(=O)Nc2ccc(N3CCCC3)cc2)cc1Br	/	-9	16	2	/	93	/	/
O=C(COc1ccc(F)cc1Br)N1CCc2ccccc21	-23	6	-14	12*	23	96	6	14*
Cc1ccc(-c2nc(Nc3cccc(O)c3)c3ccccc3n2)cc1	-69	31	7	-2	69	101	/	/
Cc1[nH]c2ccccc2c1C(=O)c1c(N)[nH]c(C(=O)c2ccc(Br)cc2)c1-c1ccc(Br)cc1	/	/	/	-4	/	/	/	/

Screening results as filed in PubChem BioAssay.
